Only some compounds are listed: those with a hit (about 3% of all), similar ones and a draw of the others.
Myeloid diff 2: myeloid differentiation induction; ER-HoxA9 myeloid progenitors, lysozyme-GFP differentiation, flow cytometry; actives 1% (n = 360,000); calls only at 10 µM; AID 624256;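 active means normalized GFP-positive differentiation at or above the plate's own cutoff, the solvent-only control mean plus 3 SD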;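 further: cells exposed to compound for four days before flow analysis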
H9c2 protect: modulators protecting cardiomyocytes from myocardial damage | H9c2 cardiomyocytes, H2O2 injury protection, ATPLite, 2 h | protection from H2O2 cell death, % at 20 µM | actives 0.63% (n = 360,000) | AID 588492;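 active means compounds giving at least 50% protection of heart cells from peroxide-induced death in the single-dose screen, raw or plate-pattern-corrected value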
HNF4A DNA FP: change in binding of human HNF4 alpha to DNA. HNF4a-FITC DNA binding, fluorescence polarization, 1 h. activity change, % at 10 µM. actives 0.3% (n = 360,000). AID 1224865; in the data active means activity change above about 30%, passing the limit was not always enough
Target sequence (P41235 whole entry, looked up): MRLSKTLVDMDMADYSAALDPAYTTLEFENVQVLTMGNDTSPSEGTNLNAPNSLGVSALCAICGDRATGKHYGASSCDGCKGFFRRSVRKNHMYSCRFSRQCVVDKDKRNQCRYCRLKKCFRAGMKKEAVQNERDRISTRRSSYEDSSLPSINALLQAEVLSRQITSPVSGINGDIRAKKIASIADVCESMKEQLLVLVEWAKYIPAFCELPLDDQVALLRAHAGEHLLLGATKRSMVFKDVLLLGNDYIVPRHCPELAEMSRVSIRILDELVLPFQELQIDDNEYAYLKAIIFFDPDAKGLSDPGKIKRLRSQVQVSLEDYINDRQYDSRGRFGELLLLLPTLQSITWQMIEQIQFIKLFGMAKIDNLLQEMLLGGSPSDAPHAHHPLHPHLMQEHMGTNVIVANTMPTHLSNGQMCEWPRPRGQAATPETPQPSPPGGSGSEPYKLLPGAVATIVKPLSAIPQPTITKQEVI
Pemphigus Ab inh: blocks pemphigus antibody binding to human desmoglein-3 | P32926 | DSG3-coupled beads, scFv-anti-DSG3-GFP binding, flow cytometry; hits give low values | actives 0.48% (n = 310,000) | binding (percent of control), % at 10 µM;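 active means binding more than 3 SD below its plate's average and above zero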;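 further: hits lower antibody fragment binding to DSG3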
Granule exo inh: blocks lytic granule exocytosis; inhibition, % at 10 µM; TALL-104 LAMP-1 surface exposure, flow cytometry; cells stimulated with thapsigargin and PMA; actives 0.66% (n = 360,000);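 active means inhibition above about 55%, limit read from the data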
SENP1 inh: inhibitors of human SENP1 SUMO protease catalytic domain | Q9P0U3 | AID 624204 | recombinant SENP1 catalytic domain, CyPet-SUMO1-YPet FRET cleavage | actives 0.21% (n = 360,000) | inhibition, % at 10 µM;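 active means inhibition at least 30% at 10 µM, raw YFP signal under a set limit, fluorescence ratio 0.5 to 1.5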
Target sequence (Q9P0U3 419-644 limits assumed): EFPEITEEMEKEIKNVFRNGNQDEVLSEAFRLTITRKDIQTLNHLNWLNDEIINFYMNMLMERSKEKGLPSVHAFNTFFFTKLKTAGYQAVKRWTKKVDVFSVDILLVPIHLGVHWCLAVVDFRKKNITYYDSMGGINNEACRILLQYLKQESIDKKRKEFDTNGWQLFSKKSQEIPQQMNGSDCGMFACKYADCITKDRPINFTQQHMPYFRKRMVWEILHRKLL
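Test system: hSENP1 catalytic domain, recombinant; Amount: 20 pM final SENP1 enzyme; Medium: Tris pH 8 buffer plus EDTA, NaCl, BME, BSA, NP40, catalase; Schedule: 50 min enzyme reaction, room temperature, light-protected; Technique: FRET fluorescence in CFP and YFP emission channels; Controls: no-enzyme wells low, DMSO-plus-enzyme wells high control.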
Myeloid diff: promotes myeloid progenitor differentiation | calls only | ER-HoxA9 myeloid progenitors, GFP/Mac1 double-positive flow | actives 2% (n = 2,300) | shares compounds with Myeloid diff 2 | AID 651706;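 active means share of green or green-and-red cells above 9 and 9% in run 1 or 4 and 3% in run 2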
GFP autofluor: compound fluorescence in myeloid differentiation counter-screen. shares compounds with Myeloid diff 2. ER-HoxA9 myeloid progenitors, no estrogen, GFP autofluorescence flow cytometry; vehicle wells 0%, positive control 100%. fluorescence response, % (test concentration not listed). actives 7.4% (n = 2,300). AID 651707;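 active means over 5% cells positive for green fluorescent reporter, or over 2% positive for both it and APC stain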
Of the large screens only hits and unclear results are named; the others gave an inactive call (follow-up assays come after a bar, where shown).

CCN(c1ccc(C)cc1C)S(=O)(=O)c1nnc(NC(=O)C(C)(C)C)s1	none
C[C@]1(C(=O)NCCCNc2ncc(C(F)(F)F)cc2Cl)C=C[C@@H](Cc2ccccc2)N1C(=O)c1ccccc1	none | Myeloid diff inactive | GFP autofluor inactive
CC1=NN(C(C#N)c2ccc([N+](=O)[O-])cc2)C(C)(C)C1 (centres undefined)	none (no result: Myeloid diff 2, H9c2 protect, HNF4A DNA FP, Granule exo inh, SENP1 inh)
COc1ccc2cc(C(=O)C3CCCN(C(=O)c4cccnc4)C3)ccc2c1 (centres undefined)	none
COc1ccc(-c2c(C#Cc3ccsc3)c3cc(-c4cccc5[nH]ccc45)ccc3n2C)cc1	none
Cc1cccc(Cl)c1OCCCCn1ccnc1	Myeloid diff 2 active | Myeloid diff inactive | GFP autofluor inactive
CCN(CC)S(=O)(=O)c1cc(NC(=O)C2CCN(c3ncnc4sc(C)c(C)c34)CC2)ccc1Cl	Myeloid diff 2 active | Myeloid diff inactive | GFP autofluor inactive
COc1ccc(NC(C)(C)c2nnnn2-c2c(C)cccc2C)cc1	none | Myeloid diff inactive | GFP autofluor inactive
O=C(Nc1ccc(N2CCOCC2)cc1)c1ccc([N+](=O)[O-])o1	Myeloid diff 2 active | Myeloid diff inactive | GFP autofluor inactive
O=C(Nc1cccc(S(=O)(=O)N2CCCCCC2)c1)c1cncc(Br)c1	none | Myeloid diff inactive | GFP autofluor inactive
CC(C)(C)N(Cc1ccccc1)C(=O)CSc1nc2ccccc2c(=O)[nH]1	none
Cc1ccc(C(=O)Nc2cccc(C(=O)N/N=C/c3ccc(O)cc3)c2)cc1	Myeloid diff 2 active | Myeloid diff inactive | GFP autofluor inactive
O=C(CNC(=O)c1ccco1)Nc1ccc(Cl)cc1	none
COC(=O)c1cc2oc3ccccc3c2n1CC(=O)N1CCCc2ccccc21	Myeloid diff 2 active (no result: Pemphigus Ab inh) | Myeloid diff inactive | GFP autofluor inactive
Cc1ccc(S(=O)(=O)N2CCCCC2CCNC(=O)C(=O)NCc2cccnc2)cc1 (centres undefined)	Myeloid diff 2 active | Myeloid diff inactive | GFP autofluor inactive
COc1c(Cl)cc(Cl)cc1CNc1ccc(S(N)(=O)=O)cc1	none
COc1cc(NC(=O)c2ccccc2Cl)ccc1NC(=O)c1cccs1	none
O=C(NN=C1CCC(c2ccccc2)CC1)c1cc2c(s1)CCCC2 (centres undefined)	none
CC1=NN(C(C#N)c2ccc(F)cc2)C(C)(C)C1 (centres undefined)	Myeloid diff 2 active | Myeloid diff inactive | GFP autofluor inactive
COc1cccc(/C=N/NC(=O)Cn2ccnc2C)c1	none
Cc1cc2c(n1-c1ccc(Br)cc1)CC(C)(C)CC2=O	none | Myeloid diff inactive | GFP autofluor inactive
CCNC(=O)NC1(C(=O)N2CCC(Cc3ccccc3)CC2)CCCCC1	Myeloid diff 2 active | Myeloid diff inactive | GFP autofluor inactive
O=C(O)c1cc(Cl)n[nH]c1=O	none (no result: Pemphigus Ab inh)
CCC(=O)N(CCC(c1ccc(C)cc1)c1ccco1)Cc1ccco1 (centres undefined)	none | Myeloid diff inactive | GFP autofluor inactive
CCn1c2ccccc2c2cc(NC(=O)CSc3nnc(-c4cccc(C)c4)o3)ccc21	none
CCNC(=S)N(CCc1c(C)[nH]c2ccccc12)Cc1cc(OC)c(OC)c(OC)c1	none | Myeloid diff inactive | GFP autofluor inactive
COc1ccccc1NS(=O)(=O)c1cc(NC(=O)c2cccs2)ccc1N1CCCCC1	Myeloid diff 2 active | Myeloid diff inactive | GFP autofluor inactive
COc1ccccc1C(CCNCc1ccc(N(C)C)cc1)c1ccc(OC(C)C)cc1 (centres undefined)	none | Myeloid diff inactive | GFP autofluor inactive
C#CCn1c(=NC(=O)c2ccc(S(=O)(=O)N3CCc4ccccc4C3)cc2)sc2cc(S(N)(=O)=O)ccc21	none
CC(C)(C)c1nc(CN2CCCCC2)cc(CN2CCCCC2)c1O	Myeloid diff 2 active | Myeloid diff inactive | GFP autofluor inactive
N#CC1C(C#N)N2CCCN2C1c1ccc(Br)cc1 (centres undefined)	none
COc1ccc(C(=O)Cn2nc(CNc3ccc(Br)cc3)[n+]3c2CCCCC3)cc1	none
CCc1ccc(CNC(=O)CCn2ccc3cc(S(=O)(=O)N4CCCC4)ccc32)cc1	none
CN(C)c1ccc(NC(=O)Cc2ccccc2)c2ccccc12	none
Cc1nc(-c2ccc(Cl)cc2)sc1C1(C)CC(c2ccc(Cl)cc2)=NO1 (centres undefined)	none
COc1cccc(NC(=O)N(C)C[C@H]2OCc3cnnn3CCCC(=O)N([C@H](C)CO)C[C@@H]2C)c1	none
O=C(c1cc(Br)c[nH]1)N1CCSCC1	none
CCN(CC)S(=O)(=O)c1cccc(-c2nnc(SCCOc3ccccc3)o2)c1	none
CN(c1ccc(C(=O)N/N=C/c2cccc([N+](=O)[O-])c2)cc1)S(=O)(=O)c1ccccc1	none (no result: Pemphigus Ab inh) | Myeloid diff inactive | GFP autofluor inactive
COC(=O)c1cn(NC(=O)c2ccc(OC)c(OC)c2)c(=O)c2ccccc12	Myeloid diff 2 active | Myeloid diff inactive | GFP autofluor inactive
O=C(CN(C(=O)CCC(=O)Nc1ccccn1)c1ccc2c(c1)OCO2)NCc1ccc(F)cc1	none
COCCCNC(=O)C1CCC(=O)N(c2ccc3c(c2)OCO3)C1c1ccc(OC)cc1 (centres undefined)	none | Myeloid diff inactive | GFP autofluor inactive
Cc1ccc2nc(-c3ccccc3)c(CC(=O)O)c(C(=O)O)c2c1	none
C=CCN(Cc1nc(-c2ccccc2)no1)C(=O)c1ccc2c(c1)OCO2	none (no result: Pemphigus Ab inh)
CN(C)S(=O)(=O)Oc1cccc(C(=O)Nc2ccc([N+](=O)[O-])cc2)c1	none
Cn1c(N=Nc2ccccc2)nc2ccccc21	none | Myeloid diff inactive | GFP autofluor inactive
COc1cc(NCC(=O)Nc2cccc(S(=O)(=O)N3CCCCC3)c2)cc(OC)c1OC	Myeloid diff 2 active (no result: Pemphigus Ab inh) | Myeloid diff inactive | GFP autofluor inactive
O=C1C=CN2CCCCC2CC1 (centres undefined)	Myeloid diff 2 active | Myeloid diff inactive | GFP autofluor inactive
O=C1CCCN1CCCNS(=O)(=O)c1ccc(Cl)c(C(=O)N2CCOCC2)c1	none (no result: Pemphigus Ab inh) | Myeloid diff inactive | GFP autofluor inactive
N#CCCn1cnc2c(=S)nc[nH]c21	Myeloid diff 2 active | Myeloid diff inactive | GFP autofluor inactive
Cc1cc(C(=O)COC(=O)Cc2n[nH]c(=O)c3ccccc23)c(C)n1-c1ccc2c(c1)OCO2	Myeloid diff 2 active (no result: Pemphigus Ab inh) | Myeloid diff inactive | GFP autofluor inactive

Screening data deposited in PubChem by several laboratories.
